Among the data in ChEMBL document CHEMBL1126768, “A mechanism-based inactivation study of neutral endopeptidase 24.11” (J Med Chem, 1993) are kinact and K cat/Kinact values, retold here.

Experiment [1] addresses T1, Angiotensin-converting enzyme (Rattus norvegicus) (UniProt P47820).
T1 sequence (whole entry): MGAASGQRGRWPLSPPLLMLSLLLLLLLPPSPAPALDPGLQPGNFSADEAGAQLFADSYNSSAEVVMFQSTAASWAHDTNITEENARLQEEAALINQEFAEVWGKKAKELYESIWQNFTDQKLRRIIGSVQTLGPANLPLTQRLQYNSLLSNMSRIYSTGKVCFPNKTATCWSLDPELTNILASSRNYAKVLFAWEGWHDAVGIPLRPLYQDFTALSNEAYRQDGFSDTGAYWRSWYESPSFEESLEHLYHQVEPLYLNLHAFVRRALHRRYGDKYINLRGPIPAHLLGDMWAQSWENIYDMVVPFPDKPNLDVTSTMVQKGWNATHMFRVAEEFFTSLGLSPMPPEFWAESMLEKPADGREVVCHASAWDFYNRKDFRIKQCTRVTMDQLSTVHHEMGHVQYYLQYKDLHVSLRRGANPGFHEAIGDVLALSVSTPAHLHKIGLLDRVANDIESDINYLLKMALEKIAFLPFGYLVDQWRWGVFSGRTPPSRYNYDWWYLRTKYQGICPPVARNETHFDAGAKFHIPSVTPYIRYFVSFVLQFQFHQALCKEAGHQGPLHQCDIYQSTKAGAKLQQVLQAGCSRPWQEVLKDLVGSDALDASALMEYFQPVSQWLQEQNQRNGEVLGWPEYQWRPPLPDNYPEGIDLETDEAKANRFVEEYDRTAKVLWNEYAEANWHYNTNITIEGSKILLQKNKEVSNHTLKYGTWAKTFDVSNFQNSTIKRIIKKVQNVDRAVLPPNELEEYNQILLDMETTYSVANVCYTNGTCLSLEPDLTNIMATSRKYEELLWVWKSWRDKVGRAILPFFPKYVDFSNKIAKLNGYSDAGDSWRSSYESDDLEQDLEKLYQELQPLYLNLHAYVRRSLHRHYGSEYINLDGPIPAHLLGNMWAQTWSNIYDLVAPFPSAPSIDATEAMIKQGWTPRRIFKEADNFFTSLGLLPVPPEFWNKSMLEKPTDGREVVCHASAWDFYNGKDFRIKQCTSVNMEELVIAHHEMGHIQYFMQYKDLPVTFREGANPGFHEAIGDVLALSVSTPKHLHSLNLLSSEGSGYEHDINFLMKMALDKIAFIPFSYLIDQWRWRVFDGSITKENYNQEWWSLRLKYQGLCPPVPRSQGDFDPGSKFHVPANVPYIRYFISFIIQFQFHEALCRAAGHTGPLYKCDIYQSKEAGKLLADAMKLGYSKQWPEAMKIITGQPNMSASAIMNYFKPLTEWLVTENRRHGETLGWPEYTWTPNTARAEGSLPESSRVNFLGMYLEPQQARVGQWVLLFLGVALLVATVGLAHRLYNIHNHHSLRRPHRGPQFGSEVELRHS
The experiment is described as follows: Inactivation constant for angiotensin converting enzyme (ACE).

In experiment [2] the target is Neprilysin (Homo sapiens) (UniProt P08473). The experiment is described as follows: Inactivation constant for Neutral endopeptidase (NEP). The method, boiled down: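 Recombinant human NEP from CHO cells (>99% pure), 0.5 μM in 50 mM HEPES pH 7.4 with 10% p-dioxane, incubated at 25 °C with inactivator at 0.5–7.5 μM final. Aliquots diluted 1:100 into DAGNPG assay solution (50 mM Tris pH 7.4, 37 °C), fluorescence read at ex 342/em 562 nm. Pseudo-first-order kobs plotted double-reciprocally against inactivator concentration to give kinact and Km.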
Sequence of Neprilysin (Homo sapiens) (P08473 whole entry): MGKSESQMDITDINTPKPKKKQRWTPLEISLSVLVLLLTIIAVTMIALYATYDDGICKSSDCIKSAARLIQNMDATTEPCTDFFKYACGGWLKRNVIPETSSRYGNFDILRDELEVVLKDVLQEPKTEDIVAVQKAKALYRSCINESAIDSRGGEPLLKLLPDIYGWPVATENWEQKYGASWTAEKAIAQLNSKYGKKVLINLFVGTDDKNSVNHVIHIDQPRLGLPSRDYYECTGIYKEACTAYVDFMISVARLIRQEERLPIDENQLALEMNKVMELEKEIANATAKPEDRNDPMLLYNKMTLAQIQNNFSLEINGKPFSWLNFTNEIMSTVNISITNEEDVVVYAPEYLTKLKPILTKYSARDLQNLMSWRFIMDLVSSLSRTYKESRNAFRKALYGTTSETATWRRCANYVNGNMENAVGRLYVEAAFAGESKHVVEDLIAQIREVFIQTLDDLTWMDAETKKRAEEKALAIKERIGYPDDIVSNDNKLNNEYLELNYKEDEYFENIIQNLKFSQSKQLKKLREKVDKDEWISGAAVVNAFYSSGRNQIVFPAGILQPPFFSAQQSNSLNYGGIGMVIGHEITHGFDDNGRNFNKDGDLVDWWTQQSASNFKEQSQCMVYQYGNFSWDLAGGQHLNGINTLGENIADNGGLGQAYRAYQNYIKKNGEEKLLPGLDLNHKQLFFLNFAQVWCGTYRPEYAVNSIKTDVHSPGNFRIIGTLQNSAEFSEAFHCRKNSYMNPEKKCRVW

The nature of experiment [3]: Partition ratio expressed as ratio of catalytic constant to that of inactivation constant for (NEP). The method in brief:
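Partition ratio was found by titration. NEP at 0.5 μM in 50 mM HEPES pH 7.4 was mixed with inactivator at inactivator/NEP molar ratios from 1 up to 2600 or 6000, then stirred gently at 4 °C for 16 h. Aliquots were diluted 1:100 into DAGNPG assay solution and residual activity was measured fluorometrically. Controls lacked inactivator.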

The target in experiment [4] is Angiotensin-converting enzyme (Homo sapiens) (UniProt P12821). The experiment is described as follows: Partition ratio expressed as ratio of catalytic constant to that of inactivation constant for angiotensin converting enzyme (ACE).
Sequence of Angiotensin-converting enzyme (Homo sapiens) (P12821 whole entry): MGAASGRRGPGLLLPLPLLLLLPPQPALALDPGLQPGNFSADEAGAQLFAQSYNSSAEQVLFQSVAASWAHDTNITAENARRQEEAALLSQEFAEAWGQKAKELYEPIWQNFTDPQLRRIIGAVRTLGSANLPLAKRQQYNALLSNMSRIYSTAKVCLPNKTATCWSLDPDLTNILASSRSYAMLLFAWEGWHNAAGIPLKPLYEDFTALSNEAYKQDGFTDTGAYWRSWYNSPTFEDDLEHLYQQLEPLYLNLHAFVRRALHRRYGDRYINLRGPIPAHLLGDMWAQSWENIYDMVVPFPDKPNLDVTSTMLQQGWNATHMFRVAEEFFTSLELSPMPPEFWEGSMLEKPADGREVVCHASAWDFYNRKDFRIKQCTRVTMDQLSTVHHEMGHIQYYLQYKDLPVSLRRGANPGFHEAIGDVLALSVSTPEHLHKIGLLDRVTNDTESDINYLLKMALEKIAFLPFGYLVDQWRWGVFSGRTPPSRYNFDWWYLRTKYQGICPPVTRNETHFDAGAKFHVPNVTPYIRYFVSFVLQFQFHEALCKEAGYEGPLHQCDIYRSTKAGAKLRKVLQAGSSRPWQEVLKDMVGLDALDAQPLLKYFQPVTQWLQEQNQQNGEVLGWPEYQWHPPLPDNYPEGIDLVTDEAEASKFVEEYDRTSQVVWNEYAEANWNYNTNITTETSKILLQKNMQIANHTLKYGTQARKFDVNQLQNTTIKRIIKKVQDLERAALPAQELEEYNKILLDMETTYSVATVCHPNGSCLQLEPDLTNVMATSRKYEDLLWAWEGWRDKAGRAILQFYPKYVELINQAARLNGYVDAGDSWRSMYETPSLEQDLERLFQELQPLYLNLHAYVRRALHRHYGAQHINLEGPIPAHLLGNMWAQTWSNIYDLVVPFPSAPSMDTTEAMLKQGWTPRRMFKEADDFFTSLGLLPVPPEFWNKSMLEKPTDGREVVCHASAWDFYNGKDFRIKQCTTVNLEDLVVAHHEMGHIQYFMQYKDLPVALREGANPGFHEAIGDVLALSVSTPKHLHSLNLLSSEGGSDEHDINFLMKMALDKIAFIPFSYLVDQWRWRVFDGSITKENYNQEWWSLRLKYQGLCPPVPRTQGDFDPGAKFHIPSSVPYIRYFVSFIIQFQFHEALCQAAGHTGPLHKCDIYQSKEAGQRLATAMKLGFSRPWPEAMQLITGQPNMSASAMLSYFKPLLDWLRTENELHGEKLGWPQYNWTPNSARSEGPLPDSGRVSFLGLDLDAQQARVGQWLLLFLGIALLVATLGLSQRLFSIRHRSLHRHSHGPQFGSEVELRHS
The target of experiment [5] is Neprilysin (Homo sapiens) (UniProt P08473).

Regarding `N#CCC(=O)NC(Cc1ccccc1)C(=O)NC(Cc1ccccc1)C(=O)O` (stereo unspecified), the inactivation rate constant (kinact) was found to be 0.08 min⁻¹ in experiment [1] and 0.022 min⁻¹ in experiment [2]. In addition, the K cat/Kinact is 4700 in experiment [3] and 8300 in experiment [4].

For `N#CCC(=O)CC(Cc1ccccc1)C(=O)NC(Cc1ccccc1)C(=O)O` (stereo unspecified), in experiment [3], the K cat/Kinact came to 1340. Also, in experiment [5], the kinact turned out to be 0.071 min⁻¹.

The term kinact denotes the rate constant of inactivation at saturating inhibitor.
